The results in this text go back to ChEMBL document CHEMBL4321868, “Scaffold Simplification Strategy Leads to a Novel Generation of Dual Human Immunodeficiency Virus and Enterovirus-A71 Entry Inhibitors” (J Med Chem, 2020).

The subject of data set [1] is Human immunodeficiency virus 2. The experiment in a line: Antiviral activity against HIV-2 ROD infected in human MT4 cells assessed as reduction in virus-induced cytopathic effect preincubated for 30 mins followed by viral infection and measured after 5 days by MTS assay. The following applies: Human immunodeficiency virus 2, ISOLATE ROD. Background: Cytopathic effects are the visible damage that an infection or toxin causes in cultured cells.

A further data set deals with Enterovirus A71. The data set can be described thus: Antiviral activity against Enterovirus A 71 BrCr infected in human RD cells assessed as reduction in virus-induced cytopathic effect preincubated for 1 day followed by viral infection and measured after 3 days by MTS/PMS method. It counts as functional, organism-based. The conditions noted are these: strain BRCR. In short, it runs like this:
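RD cells seeded in 96-well plates; next day serial compound dilutions plus virus at low MOI added. Incubation at 37 °C, 5% CO₂ until full CPE in untreated infected controls (3 days). Viability read by MTS/PMS; EC50 as 50% inhibition of virus-induced death from dose-response curves. CC50 from uninfected treated cells in the same setup; SI = CC50/EC50.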

The test system of data set [2] is Human immunodeficiency virus 1. The experiment in a line: Antiviral activity against HIV1 NL4.3 infected in human MT4 cells assessed as reduction in virus-induced cytopathic effect preincubated for 30 mins followed by viral infection and measured after 5 days by MTS assay. The format is functional, organism-based. The conditions noted are these: Human immunodeficiency virus 1, NL4.3, MT4.

Data set [3] can be described thus: Cytotoxicity against human MT4 cells assessed as reduction in cell viability measured after 5 days by MTS/PES assay. It counts as cell-based. In short, it runs like this:
(§1)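 MT-4 cells (RPMI-1640, 10% FCS, 1% L-glutamine) pre-incubated 30 min at 37 °C with compound, then infected with HIV-1 NL4.3 or HIV-2 ROD according to stock TCID50. After 5 days, CPE scored microscopically and viability read by MTS/PES at A490 to derive EC50; cytotoxicity measured by MTS/PES at 5 days in the same cells. SI = CC50/EC50. Mean ± S.D. of at least 3 experiments.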

Data set [4] in a line: Selectivity index, ratio of CC50 for human MT4 cells to EC50 for HIV1 NL4.3 infected in human MT4 cells. It counts as toxicity, cell-based. The conditions noted are these: read-out: Ratio CC50/EC50. An outline of the steps: as §1
Data set [5] is described as follows: Selectivity index, ratio of CC50 for human MT4 cells to EC50 for HIV-1 NL4.3 infected in human MT4 cells.
Data set [6] can be described thus: Selectivity index, ratio of CC50 for human RD cells to EC50 for Enterovirus A71 BrCr infected in human RD cells. It counts as toxicity, cell-based. The following applies: read-out: Ratio CC50/EC50. An outline of the steps:
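RD cells seeded in 96-well plates; next day serial compound dilutions plus virus at low MOI added. Incubation at 37 °C, 5% CO₂ until full CPE in untreated infected controls (3 days). CC50 from uninfected treated cells in the same setup; SI = CC50/EC50.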

pEC50: −log10 of the molar value.

By pEC50 is commonly meant the EC50 on a negative log10 scale, so that one unit is a factor of ten. The term CC50 denotes the concentration that lowers cell viability or growth by half. Take `O=C(CCC(CCC(=O)NC(Cc1c(-c2ccccc2F)[nH]c2ccccc12)C(=O)O)(CCC(=O)NC(Cc1c(-c2ccccc2F)[nH]c2ccccc12)C(=O)O)[N+](=O)[O-])NC(Cc1c(-c2ccccc2F)[nH]c2ccccc12)C(=O)O` (stereo unspecified): the pEC50 in data set [1] was less than 4.00; in the data set with Enterovirus A71, less than 4.05; in data set [2], 4.46. In data set [3], the CC50 at 120 h is greater than 100 µM. Besides, the selectivity ratio in data set [4] and in data set [5] was greater than 3 each time.

As to `O=C(CCC(CCC(=O)NC(Cc1c(-c2ccc(C(=O)O)cc2)[nH]c2ccccc12)C(=O)O)(CCC(=O)NC(Cc1c(-c2ccc(C(=O)O)cc2)[nH]c2ccccc12)C(=O)O)[N+](=O)[O-])NC(Cc1c(-c2ccc(C(=O)O)cc2)[nH]c2ccccc12)C(=O)O` (stereo unspecified), the pEC50 was less than 4.15 in data set [1], 4.91 with Enterovirus A71 and 5.62 in data set [2]. Further, in data set [3], the CC50 at 120 h was 71 µM. For the same compound, the selectivity ratio in data set [4] and in data set [5] was 29.6 throughout.

On to `O=C(CCC(CCC(=O)NC(Cc1c(-c2ccccc2)[nH]c2ccccc12)C(=O)O)(CCC(=O)NC(Cc1c(-c2ccccc2)[nH]c2ccccc12)C(=O)O)[N+](=O)[O-])NC(Cc1c(-c2ccccc2)[nH]c2ccccc12)C(=O)O` (stereo unspecified), for which the negative logarithm of the EC50 (pEC50) in data set [1] is less than 4.08; in the data set with Enterovirus A71, less than 4.00; in data set [2] it was 4.72. The CC50 at 120 h in data set [3] is 83 µM. For the same compound, the selectivity ratio in data set [4] and in data set [5] was 4.4 in each case.

As for `O=C(CCOCC(COCCC(=O)NC(Cc1c[nH]c2ccccc12)C(=O)O)(COCCC(=O)NC(Cc1c[nH]c2ccccc12)C(=O)O)COCCC(=O)NC(Cc1c[nH]c2ccccc12)C(=O)O)NC(Cc1c[nH]c2ccccc12)C(=O)O` (stereo unspecified), the pEC50 in data set [1] is less than 3.60; in the data set on Enterovirus A71 it was less than 4.00; in data set [2] it was less than 3.60. In addition, in data set [3], the CC50 at 120 h is greater than 250 µM.

As for `O=C(CCOCC(COCCC(=O)NC(Cc1cn(Cc2ccc(C(=O)O)cc2)c2ccccc12)C(=O)O)(COCCC(=O)NC(Cc1cn(Cc2ccc(C(=O)O)cc2)c2ccccc12)C(=O)O)COCCC(=O)NC(Cc1cn(Cc2ccc(C(=O)O)cc2)c2ccccc12)C(=O)O)NC(Cc1cn(Cc2ccc(C(=O)O)cc2)c2ccccc12)C(=O)O` (stereo unspecified), the pEC50 in data set [1] was less than 4.12; with Enterovirus A71, less than 4.71; in data set [2] it was less than 4.12. Moreover, the CC50 at 120 h in data set [3] was 76 µM.

Turning to `O=C(CCC(CCC(=O)NC(Cc1cn(Cc2ccc(F)cc2)c2ccccc12)C(=O)O)(CCC(=O)NC(Cc1cn(Cc2ccc(F)cc2)c2ccccc12)C(=O)O)[N+](=O)[O-])NC(Cc1cn(Cc2ccc(F)cc2)c2ccccc12)C(=O)O` (stereo unspecified), the pEC50 in data set [1] was 4.47; in data set [2], 4.37. Besides, the CC50 at 120 h in data set [3] is greater than 100 µM. Also, the selectivity ratio in data set [4] and in data set [5] was greater than 2.3 throughout.

For the compound `O=C(CCC(CCC(=O)NC(Cc1c[nH]c2ccccc12)C(=O)O)(CCC(=O)NC(Cc1c[nH]c2ccccc12)C(=O)O)[N+](=O)[O-])NC(Cc1c[nH]c2ccccc12)C(=O)O` (stereo unspecified), the pEC50 in data set [1] was less than 4.00; in the data set on Enterovirus A71, less than 3.92; in data set [2], less than 4.00. Moreover, in data set [3], the CC50 at 120 h was greater than 100 µM.

For `CN[C@@H]1[C@H](O[C@@H]2OC[C@@H](O)[C@H](O)[C@H]2O)[C@@H](O)[C@H](O[C@H]2c3cc(C)c(C(=O)N[C@H](C)C(=O)O)c(O)c3-c3c(cc4c(c3O)C(=O)c3cc(OC)cc(O)c3C4=O)[C@@H]2O)O[C@@H]1C` [PRADIMICIN A], the pEC50 in data set [2] was 5.48. Further, the CC50 at 120 h in data set [3] was greater than 100 µM. Moreover, the selectivity ratio in data set [4] and in data set [5] was greater than 30.3 throughout.

As for `COc1ccc(-c2[nH]c3ccccc3c2CC(NC(=O)CCC(CCC(=O)NC(Cc2c(-c3ccc(OC)cc3)[nH]c3ccccc23)C(=O)O)(CCC(=O)NC(Cc2c(-c3ccc(OC)cc3)[nH]c3ccccc23)C(=O)O)[N+](=O)[O-])C(=O)O)cc1` (stereo unspecified), the values for the pEC50 (in data set [1]; in the data set with Enterovirus A71; in data set [2]) were less than 5.03, less than 4.06 and less than 5.03, respectively. Also, the CC50 at 120 h in data set [3] was 9.3 µM.

Broadly, the EC90 is the concentration at which the effect reaches the 90% level. On to `O=C(CCC(CCC(=O)NC(Cc1c(-c2cccc(C(=O)O)c2)[nH]c2ccccc12)C(=O)O)(CCC(=O)NC(Cc1c(-c2cccc(C(=O)O)c2)[nH]c2ccccc12)C(=O)O)[N+](=O)[O-])NC(Cc1c(-c2cccc(C(=O)O)c2)[nH]c2ccccc12)C(=O)O` (stereo unspecified), for which the selectivity ratio in data set [6] is greater than 73.4; in data set [4], greater than 6; in data set [5], greater than 6. For the same compound, the pEC50 in data set [1] is 4.19; with Enterovirus A71 it was 6.00; in data set [2], 4.80. For the same compound, the EC90 with Enterovirus A71 is 1.35 µM. The CC50 at 120 h in data set [3] is greater than 100 µM.

As to `O=C(CCC(CCC(=O)NC(Cc1cn(Cc2ccc(C(=O)O)cc2)c2ccccc12)C(=O)O)(CCC(=O)NC(Cc1cn(Cc2ccc(C(=O)O)cc2)c2ccccc12)C(=O)O)[N+](=O)[O-])NC(Cc1cn(Cc2ccc(C(=O)O)cc2)c2ccccc12)C(=O)O` (stereo unspecified), the pEC50 in data set [1] is 4.33; in data set [2], 4.39. In addition, the CC50 at 120 h in data set [3] was greater than 100 µM. Besides, the selectivity ratio in data set [4] and in data set [5] was greater than 2.4 each time.

Consider `O=C(CCC(CCC(=O)NC(Cc1c(-c2ccc([N+](=O)[O-])cc2)[nH]c2ccccc12)C(=O)O)(CCC(=O)NC(Cc1c(-c2ccc([N+](=O)[O-])cc2)[nH]c2ccccc12)C(=O)O)[N+](=O)[O-])NC(Cc1c(-c2ccc([N+](=O)[O-])cc2)[nH]c2ccccc12)C(=O)O` (stereo unspecified), for which the pEC50 is 4.37 in data set [1], 4.54 in the data set on Enterovirus A71 and 4.39 in data set [2]. In addition, the EC90 in the data set with Enterovirus A71 turned out to be 58.2 µM. Further, the CC50 at 120 h in data set [3] was greater than 100 µM. Also, the selectivity ratio in data set [4] and in data set [5] was greater than 2 in each case.

As to `O=C(CCC(CCC(=O)NC(Cc1c(-c2ccc(C(F)(F)F)cc2)[nH]c2ccccc12)C(=O)O)(CCC(=O)NC(Cc1c(-c2ccc(C(F)(F)F)cc2)[nH]c2ccccc12)C(=O)O)[N+](=O)[O-])NC(Cc1c(-c2ccc(C(F)(F)F)cc2)[nH]c2ccccc12)C(=O)O` (stereo unspecified), the pEC50 is 4.17 in data set [1], less than 4.10 in the data set on Enterovirus A71 and 4.59 in data set [2]. In addition, in data set [3], the CC50 at 120 h is greater than 100 µM. The selectivity ratio in data set [4] and in data set [5] was greater than 4 each time.

For `O=C(CCOCC(COCCC(=O)NC(Cc1c(-c2ccc(C(=O)O)cc2)[nH]c2ccccc12)C(=O)O)(COCCC(=O)NC(Cc1c(-c2ccc(C(=O)O)cc2)[nH]c2ccccc12)C(=O)O)COCCC(=O)NC(Cc1c(-c2ccc(C(=O)O)cc2)[nH]c2ccccc12)C(=O)O)NC(Cc1c(-c2ccc(C(=O)O)cc2)[nH]c2ccccc12)C(=O)O` (stereo unspecified), the selectivity ratio in data set [6] is 161; in data set [4], greater than 137; in data set [5] it was greater than 137. Besides, the pEC50 in data set [1] is 6.12; in the data set with Enterovirus A71, 6.43; in data set [2], 6.14. The EC90 with Enterovirus A71 came out at 0.63 µM. For the same compound, the CC50 at 120 h in data set [3] is greater than 100 µM.

Turning to `O=C(CCC(CCC(=O)NC(Cc1cn(Cc2ccccc2)c2ccccc12)C(=O)O)(CCC(=O)NC(Cc1cn(Cc2ccccc2)c2ccccc12)C(=O)O)[N+](=O)[O-])NC(Cc1cn(Cc2ccccc2)c2ccccc12)C(=O)O` (stereo unspecified), the pEC50 is 4.42 in data set [1] and 4.31 in data set [2]. Also, the CC50 at 120 h in data set [3] was greater than 100 µM. Also, the selectivity ratio in data set [4] and in data set [5] was greater than 2 in each case.

Regarding `O=C(CCC(CCC(=O)NC(Cc1c(-c2ccc(Br)cc2)[nH]c2ccccc12)C(=O)O)(CCC(=O)NC(Cc1c(-c2ccc(Br)cc2)[nH]c2ccccc12)C(=O)O)[N+](=O)[O-])NC(Cc1c(-c2ccc(Br)cc2)[nH]c2ccccc12)C(=O)O` (stereo unspecified), the figures for the pEC50 (in data set [1]; in the data set with Enterovirus A71; in data set [2]) were less than 4.52, 4.19 and less than 4.52, respectively. Further, in data set [3], the CC50 at 120 h came to 30 µM.
